# Article PMC4148159 (Journal of Medicinal Chemistry, 2014)
# Columns and labels:
# [1] = tested on: Vector control cells (DKO MEF, RH7777, CHO, B103); experiment: Fura-2AM Ca2+ mobilization in empty vector control cells; type: cell-based; conditions: read-out: vector EC50
# Outline: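 Cells were loaded with Fura-2AM, and transient Ca2+ mobilization was read as fluorescence on a robotic plate reader. Receptor-expressing lines were CHO (LPA4), DKO MEF (LPA2), RH7777 (LPA1/3) and B103 (LPA5). Vector controls were the same lines transduced with empty vector. […] Values are means of three assays.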
# apoptosis = conditions: cell-based models of apoptosis; cited from earlier work
# [2] = tested on: radiation-induced apoptosis; conditions: mice suffering from the acute hematopoietic radiation syndrome; cited from earlier work
# LPA2 = LPA2 (Homo sapiens, UniProt Q9HBW0); experiment: Fura-2AM Ca2+ mobilization, agonist mode, LPA2 DKO MEF cells; type: cell-based; conditions: for LPA2 agonist activity (in words): Ca2+ mobilization, SAR discussion
# Sequence of LPA2 (Q9HBW0 whole entry): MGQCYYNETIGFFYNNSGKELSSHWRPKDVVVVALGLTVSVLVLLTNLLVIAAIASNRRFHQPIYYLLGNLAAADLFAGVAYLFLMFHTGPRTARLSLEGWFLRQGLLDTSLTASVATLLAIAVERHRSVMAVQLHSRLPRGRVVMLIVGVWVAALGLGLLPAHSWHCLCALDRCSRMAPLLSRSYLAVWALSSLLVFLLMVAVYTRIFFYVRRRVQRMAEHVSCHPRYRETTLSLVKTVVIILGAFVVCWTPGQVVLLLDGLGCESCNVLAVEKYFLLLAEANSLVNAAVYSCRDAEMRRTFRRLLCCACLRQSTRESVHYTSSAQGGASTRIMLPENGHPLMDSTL
# LPA3 [3] = target: T1, LPA3 (Homo sapiens, UniProt Q9UBY5); experiment: Ca2+ mobilization antagonist screen against LPA 18:1, LPA3; type: cell-based
# T1 sequence (Q9UBY5 1-353): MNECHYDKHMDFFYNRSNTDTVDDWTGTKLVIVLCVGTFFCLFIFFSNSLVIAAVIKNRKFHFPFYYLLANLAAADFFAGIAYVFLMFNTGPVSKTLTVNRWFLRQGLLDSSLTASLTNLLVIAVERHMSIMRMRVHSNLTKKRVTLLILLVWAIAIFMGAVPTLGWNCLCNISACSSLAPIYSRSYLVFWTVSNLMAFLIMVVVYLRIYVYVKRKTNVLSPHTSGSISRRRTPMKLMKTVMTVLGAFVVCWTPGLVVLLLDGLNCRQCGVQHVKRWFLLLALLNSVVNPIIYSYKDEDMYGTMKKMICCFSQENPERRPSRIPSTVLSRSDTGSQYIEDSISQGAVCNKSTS
# LPA1 = LPA1 (Homo sapiens, UniProt Q92633); experiment: Ca2+ mobilization antagonist screen against LPA 18:1, LPA1; type: cell-based; conditions: coapplied with LPA 18:1
# Sequence of LPA1 (Q92633 whole entry): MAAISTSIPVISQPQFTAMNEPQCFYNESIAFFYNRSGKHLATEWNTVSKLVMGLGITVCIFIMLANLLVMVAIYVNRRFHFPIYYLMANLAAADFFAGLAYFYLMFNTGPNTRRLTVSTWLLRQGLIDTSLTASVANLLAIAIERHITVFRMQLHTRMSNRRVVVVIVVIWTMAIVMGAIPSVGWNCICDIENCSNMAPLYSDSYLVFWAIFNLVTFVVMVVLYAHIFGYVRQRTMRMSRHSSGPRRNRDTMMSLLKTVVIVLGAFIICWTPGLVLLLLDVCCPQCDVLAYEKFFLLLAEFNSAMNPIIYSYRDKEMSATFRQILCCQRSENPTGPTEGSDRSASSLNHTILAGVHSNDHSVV
# LPA4 [4] = target: T2, LPA4 (Mus musculus, UniProt Q8BLG2); experiment: Ca2+ mobilization antagonist screen against LPA 18:1, LPA4; type: cell-based, human; conditions: coapplied with LPA 18:1
# T2 sequence (Q8BLG2 whole entry): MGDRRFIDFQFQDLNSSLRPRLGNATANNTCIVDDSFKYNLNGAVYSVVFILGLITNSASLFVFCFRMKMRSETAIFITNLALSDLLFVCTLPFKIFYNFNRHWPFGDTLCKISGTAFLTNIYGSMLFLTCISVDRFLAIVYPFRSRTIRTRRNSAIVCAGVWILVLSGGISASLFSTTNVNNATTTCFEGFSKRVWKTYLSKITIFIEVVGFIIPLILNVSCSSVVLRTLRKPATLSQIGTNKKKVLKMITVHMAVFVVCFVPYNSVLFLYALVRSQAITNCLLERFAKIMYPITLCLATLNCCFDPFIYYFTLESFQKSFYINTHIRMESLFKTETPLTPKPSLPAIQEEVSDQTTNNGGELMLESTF
# LPA5 [5] = target: T3, LPA5 (Homo sapiens, UniProt Q9H1C0); experiment: Ca2+ mobilization antagonist screen against LPA 18:1, LPA5; type: cell-based; conditions: coapplied with LPA 18:1
# T3 sequence (Q9H1C0 whole entry): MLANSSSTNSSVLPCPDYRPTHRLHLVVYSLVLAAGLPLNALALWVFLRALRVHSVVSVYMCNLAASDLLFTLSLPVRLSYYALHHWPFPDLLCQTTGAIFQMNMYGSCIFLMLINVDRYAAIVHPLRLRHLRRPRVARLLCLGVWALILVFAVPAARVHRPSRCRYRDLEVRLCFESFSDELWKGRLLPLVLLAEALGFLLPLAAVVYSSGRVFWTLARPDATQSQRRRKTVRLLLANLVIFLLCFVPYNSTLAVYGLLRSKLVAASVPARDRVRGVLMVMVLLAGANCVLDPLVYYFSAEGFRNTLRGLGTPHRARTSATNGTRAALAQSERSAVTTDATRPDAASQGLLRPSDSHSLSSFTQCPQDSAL
# LPA3 [6] = target: T1, LPA3; experiment: Fura-2AM Ca2+ mobilization, agonist mode, LPA3-expressing cells; type: cell-based; conditions: read-out: LPA3 Emax
# LPA4 [7] = target: T2, LPA4; experiment: Fura-2AM Ca2+ mobilization, agonist mode, LPA4 CHO cells; type: cell-based, human; conditions: read-out: LPA4 Emax
# LPA5 [8] = target: T3, LPA5; experiment: Fura-2AM Ca2+ mobilization, agonist mode, LPA5 B103 cells; type: cell-based; conditions: B103, read-out: LPA5 Emax
LPA2 agonist activity (in words) (LPA2),SMILES,EC50 [1],further results
,O=C(O)c1ccccc1SCCCN1C(=O)c2cccc3cccc(c23)C1=O [GRI-977143],> 10 µM,antiapoptotic efficacy (apoptosis): showed antiapoptotic efficacy; efficacy against radiation-induced apoptosis [2]: modestly efficacious
,O=C(O)c1cc(F)ccc1S(=O)(=O)NCCCCN1C(=O)c2cccc3cccc(c23)C1=O [Compound 11c],> 10 µM,
abolished the activity at LPA2,O=C(O)c1ccc(S(=O)(=O)NCCCCN2C(=O)c3cccc4cccc(c34)C2=O)cc1 [Compound 11b],> 10 µM,
,"O=C(O)c1ccccc1S(=O)(=O)NCCCN1C(=O)c2cccc3cccc(c23)C1=O [Compound 4, 2-(N-(3-(1,3-dioxo-1H-benzo[de]isoquinolin-2(3H)-yl)propyl)sulfamoyl)benzoic acid]",> 10 µM,EC50 (LPA2): ~2 µM; IC50 (LPA3 [3]): > 10 µM; LPA1 inhibition (antagonist activity) (LPA1): without activating or inhibiting; LPA4 inhibition (antagonist activity) (LPA4 [4]): without activating or inhibiting; LPA5 inhibition (antagonist activity) (LPA5 [5]): without activating or inhibiting
,"O=C(O)c1cc(Cl)ccc1S(=O)(=O)NCCCCN1C(=O)c2cccc3cccc(c23)C1=O [Compound 11d, 5-chloro-2-(N-(4-(1,3-dioxo-1H-benzo[de]isoquinolin-2(3H)-yl)butyl)sulfamoyl)benzoic acid]",> 10 µM,
,"CCCCCCCC/C=C\CCCCCCCC(=O)OC[C@@H](O)COP(=O)(O)O [LPA 18:1, 1-acyl-2-hydroxy-sn-3-glycerophosphate]",> 10 µM,"Emax (LPA2; MEF, read-out: LPA2 Emax): 100%; Emax (LPA3 [6]): 100%; Emax (LPA4 [7]): 100%; Emax (LPA5 [8]): 100%"
abolished the activity at LPA2,O=C(O)c1cccc(S(=O)(=O)NCCCCN2C(=O)c3cccc4cccc(c34)C2=O)c1 [Compound 11a],> 10 µM,
more potent than compound 4,O=C(O)c1ccc(Br)cc1S(=O)(=O)NCCCCN1C(=O)c2cccc3cccc(c23)C1=O [Compound 8b],> 10 µM,
,"O=C(O)c1ccccc1S(=O)(=O)NCCCCN1C(=O)c2ccccc2C1=O [Compound 7a, 2-[4-(1,3-Dioxo-1,3-dihydroisoindol-2-yl)butylsulfamoyl]benzoic acid]",> 10 µM,EC50 (LPA2): > 10 µM
,O=C(O)c1ccccc1S(=O)(=O)NCCCCN1C(=O)c2cccc3cccc(c23)C1=O [Compound 5],> 10 µM,
,O=C(O)c1cc(Br)ccc1S(=O)(=O)NCCCCN1C(=O)c2cccc3cccc(c23)C1=O [Compound 8c],> 10 µM,
very weak agonist activity,COc1ccc(C(=O)O)c(S(=O)(=O)NCCCCN2C(=O)c3cccc4cccc(c34)C2=O)c1 [Compound 8a],> 10 µM,
,"O=C(O)c1ccc2c(c1)S(=O)(=O)N(CCCCN1C(=O)c3cccc4cccc(c34)C1=O)C2=O [Compound 9, 2-(4-(1,3-dioxo-1H-benzo[de]isoquinolin-2(3H)-yl)butyl)-3-oxo-2,3-dihydrobenzo[d]isothiazole-6-carboxylic acid 1,1-dioxide]",> 10 µM,
,"O=C1C(=O)N(CCCCNS(=O)(=O)c2ccccc2C(=O)O)c2ccccc21 [Compound 7b, 2-(N-(4-(2,3-dioxoindolin-1-yl)butyl)sulfamoyl)benzoic acid]",> 10 µM,EC50 (LPA2): > 10 µM
,O=C(O)c1ccccc1S(=O)(=O)NCCCCCN1C(=O)c2cccc3cccc(c23)C1=O [Compound 6],> 10 µM,

SMILES,LPA2 agonist activity (in words) (LPA2),EC50 [1],further results
"O=C(O)c1ccc(C(=O)O)c(S(=O)(=O)NCCCCN2C(=O)c3cccc4cccc(c34)C2=O)c1 [Compound 10, 2-(N-(4-(1,3-dioxo-1H-benzo[de]isoquinolin-2(3H)-yl)butyl)sulfamoyl)terephthalic acid]",considerably less potent than the compound 9,> 10 µM,
